According to ChEMBL document CHEMBL1124462, “Synthesis, DNA binding, and biological evaluation of synthetic precursors and novel analogues of netropsin” (J Med Chem, 1989):
Converted amounts (≈) assume the structure as drawn.

Columns and labels:
[1] = system: Vero; test: Minimum cytotoxic concentration required to cause a microscopically detectable alteration of normal cell morphology and show antiviral activity in african green monkey (Vero B) cells; assay type: functional; conditions: Chlorocebus sabaeus
[2] = system: Raji; test: Dose required to inhibit Human B-Lymphoblast (Raji) cell proliferation by 50%; assay type: functional; conditions: read-out: CD50 (the source's name)
[3] = system: FM3A; test: In vitro inhibition of FM3A (murine mammary carcinoma) cell proliferation.; assay type: functional; conditions: Mus musculus, read-out: CD50 (the source's name)
[4] = system: HeLa; test: Minimum inhibitory concentration required to reduce Coxsackie virus B4 induced cytopathogenicity by 50% in HeLa cells; assay type: functional; conditions: Homo sapiens
Procedure, shortened: (§1)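 Cell cultures (PRK, HeLa or Vero B) are infected at 100 × CCID50. Cytopathogenicity is recorded once it reaches completion in the untreated virus-infected controls. The minimum inhibitory concentration is given in μg/mL.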

[5] = system: HeLa; test: Minimum cytotoxic concentration required to cause a microscopically detectable alteration of normal cell morphology and show antiviral activity in HeLa cells; assay type: functional; conditions: Homo sapiens
Procedure, shortened: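 HeLa cell cultures exposed to compound for the same duration as the antiviral assay, then examined microscopically. The minimum cytotoxic concentration is the lowest level causing detectable alteration of normal cell morphology. Values are in μg/mL.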

[6] = system: L1210; test: Dose required to inhibit Murine leukemia (L1210) cell proliferation by 50%; assay type: functional; conditions: Mus musculus, read-out: CD50 (the source's name)
[7] = system: Human alphaherpesvirus 2; test: Minimum inhibitory concentration required to reduce herpes simplex virus-2(G) induced cytopathogenicity by 50% in primary rabbit kidney cells (PRK); assay type: functional; procedure, shortened: as §1
[8] = system: Human alphaherpesvirus 1; test: Minimum inhibitory concentration required to reduce herpes simplex virus-1 (KOS) induced cytopathogenicity by 50% in primary rabbit kidney cells(PRK); assay type: functional; procedure, shortened: as §1
[9] = system: Vesicular stomatitis virus; test: Minimum inhibitory concentration required to reduce vesicular stomatitis virus induced cytopathogenicity by 50% in primary rabbit kidney cells (PRK); assay type: functional
[10] = organism: Oryctolagus cuniculus; test: Minimum cytotoxic concentration required to cause a microscopically detectable alteration of normal cell morphology and show antiviral activity in primary rabbit kidney (PRK) cells; assay type: functional
[11] = Dose required to inhibit Human T-Lymphoblast (Molt/4F) cell proliferation by 50%; assay type: functional; conditions: read-out: CD50 (the source's name)
[12] = system: Sindbis virus; test: Minimum inhibitory concentration required to reduce Sindbis virus induced cytopathogenicity by 50% in african green monkey (VeroB) cells; assay type: functional; procedure, shortened: as §1
[13] = system: Vero; test: Minimum inhibitory concentration required to reduce parainfluenza virus-3 induced cytopathogenicity by 50% in african green monkey (VeroB) cells; assay type: functional, Human respirovirus 3; conditions: Chlorocebus sabaeus; procedure, shortened: as §1
[14] = system: Mammalian orthoreovirus 1; test: Minimum inhibitory concentration required to reduce reovirus-1 induced cytopathogenicity by 50% in african green monkey (VeroB)cells; assay type: functional; procedure, shortened: as §1
[15] = system: Semliki Forest virus; test: Minimum inhibitory concentration required to reduce semliki forest virus induced cytopathogenicity by 50% in african green monkey (VeroB) cells; assay type: functional; procedure, shortened: as §1
[16] = system: Vero; test: Minimum inhibitory concentration required to reduce Coxsackie virus B4 induced cytopathogenicity by 50% in african green monkey (VeroB) cells; assay type: functional, Coxsackievirus B4; conditions: Chlorocebus sabaeus; procedure, shortened: as §1
[17] = system: Nucleic Acid; test: Association constant against the polynucleotide poly (dA-dT).; assay type: nucleic-acid assay
Procedure, shortened: (§2)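 Competition with ethidium bromide binding at 25 °C in 0.01 M cacodylate buffer, pH 7.0, with 1.26 μM ethidium bromide and 1 μM polynucleotide. Bound ethidium is estimated from its fluorescence increase (V = 34 for poly(dA-dT), 25 for poly(dG-dC)). IC50 for 50% ethidium displacement comes from a fitted competition sigmoid. Kapp is calculated from IC50 assuming a binding size of four base pairs.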

[18] = system: Nucleic Acid; test: Association constant against polynucleotide poly (dG-dC); assay type: nucleic-acid assay; procedure, shortened: as §2
[19] = system: Nucleic Acid; test: Ratio of association constant of poly (dA-dT) and poly (dG-dC); assay type: nucleic-acid assay
Procedure, shortened: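 Kapp for poly(dA-dT) and for poly(dG-dC) is each determined by ethidium bromide competition in 0.01 M cacodylate, pH 7.0, 25 °C, with 1.26 μM ethidium and 1 μM polynucleotide. IC50 comes from a fitted competition sigmoid and is converted to Kapp assuming a four-base-pair binding size. The ratio is taken between the two polynucleotides.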

For `COC(=O)c1ccc([N+](=O)[O-])n1C`, the MCC [1] was 400 µg/mL, the CC50 [2] was 62.4 µg/mL (≈ 339 µM) and the CC50 [3] was 84.7 µg/mL (≈ 460 µM). For the same compound, the MIC [4] was over 400 µg/mL, the MCC [5] was 400 µg/mL and the CC50 [6] was 28 µg/mL (≈ 152 µM). The MIC [7] was over 400 µg/mL, the MIC [8] was over 400 µg/mL and the MIC [9] was over 400 µg/mL. For the same compound, the MCC [10] was over 400 µg/mL, the CC50 [11] was 66 µg/mL (≈ 358 µM) and the MIC [12] was over 400 µg/mL. It also gave an MIC [13] of over 100 µg/mL, an MIC [14] of over 200 µg/mL and an MIC [15] of over 400 µg/mL. For the same compound, the MIC [16] was over 200 µg/mL.
For `Cn1c(C(=O)NCCC(=N)N)ccc1[N+](=O)[O-]`, the MCC [1] was over 400 µg/mL, the CC50 [2] was over 50 µg/mL and the MIC [4] was over 400 µg/mL. The MCC [5] was over 400 µg/mL, the CC50 [6] was over 50 µg/mL and the K app [17] was under 100 M⁻¹. For the same compound, the MIC [7] was over 100 µg/mL, the MIC [8] was over 200 µg/mL and the MIC [9] was over 400 µg/mL. For the same compound, the MCC [10] was over 400 µg/mL, the CC50 [11] was over 50 µg/mL and the MIC [12] was over 200 µg/mL. For the same compound, the MIC [13] was 100 µg/mL (≈ 418 µM), the MIC [14] was over 100 µg/mL and the MIC [15] was over 200 µg/mL. It also gave a K app [18] of under 100 M⁻¹ and an MIC [16] of over 100 µg/mL.
`Cn1cc(NC(=O)c2cc([N+](=O)[O-])cn2C)cc1C(=O)NCCCNCCCCN` showed an MCC [1] of over 400 µg/mL, a CC50 [2] of over 100 µg/mL and an MIC [4] of over 400 µg/mL. The MCC [5] was over 400 µg/mL, the CC50 [6] was over 100 µg/mL and the K app [17] was 440000 M⁻¹. For the same compound, the Ratio [19] was 5.37, the MIC [7] was over 200 µg/mL and the MIC [8] was over 200 µg/mL. For the same compound, the MIC [9] was over 100 µg/mL, the MCC [10] was over 200 µg/mL and the CC50 [11] was over 100 µg/mL. For the same compound, the MIC [12] was over 400 µg/mL, the MIC [13] was over 200 µg/mL and the MIC [14] was over 200 µg/mL. For the same compound, the MIC [15] was over 400 µg/mL, the K app [18] was 82000 M⁻¹ and the MIC [16] was over 200 µg/mL.
In the case of `CC(NC(=O)c1cc(NC(=O)c2cc(NC(=O)CNC(=N)N)cn2C)cn1C)C(=O)NC(C)C(=O)OC(C)(C)C` (stereo not given), the MCC [1] is reported as over 400 µg/mL, the CC50 [2] is reported as 54.7 µg/mL (≈ 97.7 µM) and the CC50 [3] is reported as over 100 µg/mL. The MIC [4] was over 400 µg/mL, the MCC [5] was over 400 µg/mL and the CC50 [6] was over 100 µg/mL. It also gave a K app [17] of 4400 M⁻¹, a Ratio [19] of 6.29 and an MIC [7] of over 200 µg/mL. For the same compound, the MIC [8] was over 200 µg/mL, the MIC [9] was over 200 µg/mL and the MCC [10] was over 200 µg/mL. It also gave a CC50 [11] of over 100 µg/mL, an MIC [12] of over 400 µg/mL and an MIC [13] of over 400 µg/mL. It also gave an MIC [14] of over 200 µg/mL, an MIC [15] of over 400 µg/mL and a K app [18] of 700 M⁻¹. The MIC [16] was over 400 µg/mL.
`Cn1cc(NC(=O)c2cc(NC(=O)c3cc(NC=O)cn3C)cn2C)cc1C(=O)NCCC(=N)N` showed a K app [17] of 8.5e+07 M⁻¹, a Ratio [19] of 3400 and a K app [18] of 25000 M⁻¹.
Work on `CC(NC(=O)c1cc(NC(=O)c2cc([N+](=O)[O-])cn2C)cn1C)C(=O)NC(C)C(=O)OC(C)(C)C` (stereo not given) yielded an MCC [1] of over 200 µg/mL, a CC50 [2] of 33 µg/mL (≈ 67.3 µM) and a CC50 [3] of 27.2 µg/mL (≈ 55.5 µM). The MIC [4] was over 200 µg/mL, the MCC [5] was over 400 µg/mL and the CC50 [6] was 28.8 µg/mL (≈ 58.7 µM). The K app [17] was 650 M⁻¹, the Ratio [19] was 0.033 and the MIC [7] was over 200 µg/mL. The MIC [8] was over 100 µg/mL, the MIC [9] was over 100 µg/mL and the MCC [10] was over 400 µg/mL. It also gave a CC50 [11] of 29 µg/mL (≈ 59.1 µM), an MIC [12] of over 100 µg/mL and an MIC [13] of over 200 µg/mL. The MIC [14] was over 200 µg/mL, the MIC [15] was over 200 µg/mL and the K app [18] was 20000 M⁻¹. The MIC [16] was over 200 µg/mL.
In the case of `COC(=O)c1cc(NC(=O)c2cc([N+](=O)[O-])cn2C)cn1C`, the MCC [1] is reported as over 40 µg/mL, the CC50 [2] is reported as over 100 µg/mL and the CC50 [3] is reported as over 100 µg/mL. For the same compound, the MIC [4] was over 40 µg/mL, the MCC [5] was over 40 µg/mL and the CC50 [6] was over 100 µg/mL. For the same compound, the MIC [7] was over 10 µg/mL, the MIC [8] was over 10 µg/mL and the MIC [9] was over 40 µg/mL. It also gave an MCC [10] of over 40 µg/mL, a CC50 [11] of over 100 µg/mL and an MIC [12] of over 10 µg/mL. The MIC [13] was over 10 µg/mL, the MIC [14] was over 10 µg/mL and the MIC [15] was over 10 µg/mL. The MIC [16] was over 10 µg/mL.
Work on `Cn1cc(NC(=O)CNC(=N)N)cc1C(=O)NCCCNCCCCN` yielded an MCC [1] of over 400 µg/mL, a CC50 [2] of over 200 µg/mL and a CC50 [3] of over 200 µg/mL. For the same compound, the MIC [4] was over 400 µg/mL, the MCC [5] was over 400 µg/mL and the CC50 [6] was over 200 µg/mL. It also gave a Ratio [19] of 5.26, an MIC [7] of over 400 µg/mL and an MIC [8] of over 400 µg/mL. It also gave an MIC [9] of over 400 µg/mL, an MCC [10] of over 400 µg/mL and a CC50 [11] of over 200 µg/mL. It also gave an MIC [12] of over 400 µg/mL, an MIC [13] of over 200 µg/mL and an MIC [14] of over 200 µg/mL. The MIC [15] was over 400 µg/mL and the MIC [16] was over 400 µg/mL.
